In the library only some 1.3% were active in any assay of this set; here they are far more common.
H9c2 TAG inh = reduces triacylglycerol accumulation in H9c2 cells; Nile Red lipid (TAG) fluorescence; cells loaded with 200 µM oleic acid; inhibition, % at 12.5 µM; actives 0.66% (n = 230,000); AID 651582;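 active = pattern-corrected inhibition of lipid staining of at least 50% with the nuclear-stain viability signal not falling by more than 50%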
MT1-MMP act inh = blocks activation of human MT1-MMP; GFP/RFP ratio change, % at 20 µM; P50281; AID 651647; actives 0.061% (n = 360,000); HT1080 RFP-PRO-GFP cells, GFP/RFP ratio fluorescence, overnight; percent of plate control window, DMSO zero;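 active = GFP/RFP ratio change of at least 30% with cell ATP level not reduced by more than half and red fluorescence within 50% of control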
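Read-out: GFP/RFP fluorescence ratio; Test system: RFP-PRO-GFP reporter HT1080 cells; Compound dosing: single-point 20 µM compound, 1% DMSO; Times: overnight compound exposure at 37 °C.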
Efflux pump mplx = inhibitors of Candida antifungal efflux pumps expressed in yeast. S. cerevisiae Candida pump triplex, Nile Red efflux. inhibition, % at 10 µM. actives 0.44% (n = 330,000);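 active = plate passing quality check with inhibition over a set limit, or well fluorescence over plate mean plus 4 SD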;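 also: Nile Red retained in pooled yeast measured as flow cytometry median fluorescence; higher means more Nile Red kept so more efflux inhibition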
sPLA2-III inh = Blocks human group III sPLA2 activity; AID 743126; QFRET BODIPY PC-A2 liposome hydrolysis, fluorescence; inhibition, % at 12.2 µM; actives 0.56% (n = 370,000); Q9NZ20;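 active = inhibition above mean plus 3 SD of compounds lying within the high and low control bounds, cut at about 19% in these data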
Target sequence (Q9NZ20 whole entry, looked up): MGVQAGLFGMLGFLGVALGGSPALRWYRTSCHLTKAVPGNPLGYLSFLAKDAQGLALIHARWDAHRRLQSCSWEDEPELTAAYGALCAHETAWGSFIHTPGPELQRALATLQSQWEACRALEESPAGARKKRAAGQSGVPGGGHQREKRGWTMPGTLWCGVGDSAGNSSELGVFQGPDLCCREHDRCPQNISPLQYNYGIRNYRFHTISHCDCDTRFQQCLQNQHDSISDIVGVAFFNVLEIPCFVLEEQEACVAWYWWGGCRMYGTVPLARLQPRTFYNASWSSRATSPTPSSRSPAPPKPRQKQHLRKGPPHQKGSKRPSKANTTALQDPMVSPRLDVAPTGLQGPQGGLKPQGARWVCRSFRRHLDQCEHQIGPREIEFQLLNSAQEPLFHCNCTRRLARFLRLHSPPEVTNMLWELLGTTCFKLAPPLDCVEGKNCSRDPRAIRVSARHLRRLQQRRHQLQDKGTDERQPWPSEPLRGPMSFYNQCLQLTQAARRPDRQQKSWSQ
Numbers stand for hits; – = inactive; · = not tested or not shown.

SMILES | H9c2 TAG inh | MT1-MMP act inh | Efflux pump mplx | sPLA2-III inh
COc1ccc(Cl)cc1NC(=S)N1CCC(c2ccc(C)cc2)C1 (configuration not stated) | – | – | – | –
O=C(Cn1cc[n+](CC(=O)c2ccccc2)c1)c1ccccc1 | – | – | – | –
Oc1ccc2ccccc2c1N=Nc1ccc(F)cc1 | 58 | – | – | –
Cc1cc(C)c2sc(N(CCCN(C)C)C(=O)c3ccc(S(=O)(=O)N4CCCc5ccccc54)cc3)nc2c1 | 56 | – | – | –
O=C(NCC1CCCO1)c1ccc(Cl)c(S(=O)(=O)N2CCOCC2)c1 (configuration not stated) | · | – | – | –
Cc1cccc(-c2n[nH]c(=S)n2/N=C/C=C/c2ccco2)c1 | – | – | – | 31
CCOc1ccc(OCc2ccc(C(=O)NN=Cc3ccc[nH]3)cc2)cc1 | 60 | – | – | –
O=C(COC(=O)C1CC1)Nc1ccc2c(c1)OCO2 | – | – | – | –
CCOC(=O)[C@@]12CCCC=C1N(CCc1ccc(Cl)cc1)C(=O)[C@H]2CC(=O)NCc1cccs1 | · | · | · | –
CCN1/C(=C/C=C/C=C/c2sc3ccccc3[n+]2CC)Sc2ccccc21 | · | · | 0.8 | ·
COc1ccc(-c2c(C#Cc3ccsc3)c3cc(-c4ccc(OC)nc4)ccc3n2C)cc1 | – | – | – | –
Cc1cc(N(C)C)cc(C)c1N=Nc1cc[n+]([O-])cc1 | – | – | · | –
COCCn1c(-c2ccccc2)nc(=S)c2c1CC(C)(C)OC2 | – | – | – | –
S=C(c1ccc2c(c1)OCO2)N1CCN(c2cccc(Cl)c2)CC1 | – | – | · | –
CC(C)Oc1ccc(/C=N/NC(=O)C(CSCc2ccccc2)NC(=O)c2ccc([N+](=O)[O-])cc2)cc1 (configuration not stated) | 54 | – | – | ·
C=CCn1cc(/C=N/Nc2nc3ccccc3[nH]2)c2ccccc21 | · | – | – | –
CCOC(=O)C1(C(F)(F)F)N=C(c2ccccc2F)OC(N(C)C)=N1 (configuration not stated) | – | – | – | –
COc1ccccc1-c1ccc([C@@H]2C[C@H]3[C@@H](CN2)CON3C)cc1 | – | – | · | –
Cc1ncoc1C(=O)NC1CCCc2c1cnn2-c1ccc(C(C)(C)C)cc1 (configuration not stated) | – | – | · | –
CCCC(=O)OCCNc1cc(Sc2nccn2C)c2nonc2c1[N+](=O)[O-] | · | – | – | 19
CCCCC(=O)NC(c1ccc(Cl)cc1)c1ccc2cccnc2c1O (configuration not stated) | 52 | – | – | –
Cc1cc(C)c2sc(N(CCCN(C)C)C(=O)c3ccc(S(=O)(=O)N4CCc5ccccc5C4)cc3)nc2c1 | 54 | – | – | ·
CN=c1scc(-c2c[nH]c3ccccc23)n1C | – | – | · | –
CCOC(=O)[C@@]12CCCC=C1N(CCc1ccc(Cl)cc1)C(=O)[C@H]2CC(=O)NCC12CC3CC(CC(C3)C1)C2 | · | · | · | –
S=C(Nc1cccc(Cl)c1)N1CCN(c2ccccn2)CC1 | · | – | – | –
SMILES | H9c2 TAG inh | MT1-MMP act inh | Efflux pump mplx | sPLA2-III inh
CC(/C=N/n1c(-c2ccncc2)n[nH]c1=S)=C\c1ccco1 | – | – | – | 23
Cc1ccc2nc(N(CCCN(C)C)C(=O)c3ccc(S(=O)(=O)N4CCc5ccccc5C4)cc3)sc2c1 | 69 | – | – | –
CC[C@]1(c2ccc(C)cc2)C(=O)N(C(=O)OC(C)C)N1C(=O)OC(C)C | · | · | · | –
CCCC1CCC2(CCCN2CCOC(=S)NCc2cccc(C)c2)CC1 (configuration not stated) | · | · | · | –
C=C(C)COc1ccc(-c2n[nH]c(C)c2-c2ccc(OC)c(OC)c2)c(O)c1 | 56 | – | – | –
COC(=O)CC(NC(=S)NC(=O)c1ccccc1)c1ccc(Br)cc1 (configuration not stated) | · | – | – | –
N#CC1=C(S)N(c2ccccc2)C(c2ccc(-c3cc(Cl)ccc3Cl)o2)NC1=O (configuration not stated) | – | – | 0.5 | –
O=C(C1=NOC(CNc2ncc(C(F)(F)F)cc2Cl)C1)N1CCOCC1 (configuration not stated) | – | – | – | –
COc1ccc(C(C(=O)N(C)C2CCCC2)N(Cc2ccc(F)cc2)C(=O)c2ncn[nH]2)cc1OC (configuration not stated) | · | · | · | –
CCOC(=O)Cc1cc(-c2ccc(O)cc2)nc2ccc3ccccc3c12 | · | – | – | –
O=C(CNS(=O)(=O)c1ccc(Br)cc1)Nc1ccc2c(c1)OCCO2 | – | – | · | –
O=C(CSc1nc2ccccc2c(=O)n1Cc1ccco1)c1ccccc1 | · | – | – | –
CCCC(=O)NC(c1ccc(Cl)cc1Cl)c1ccc2cccnc2c1O (configuration not stated) | · | – | – | 26
O=C1CCC[C@H]2C[C@H](NCc3cccc(F)c3)CC[C@]23CCCN13 | · | · | · | –
C/C(N=Nc1nc2ccccc2s1)=N\Nc1ccccc1O | 58 | – | – | –
Cc1cc(C(=O)CCl)c(C)n1CCc1ccc(Cl)cc1 | 59 | – | – | –
Nc1nc(CCl)nc(Nc2ccc3ccccc3c2)n1 | 79 | – | · | –
COC(=O)c1ccc(Cl)c(NC(=O)NC23CC4CC(CC(C4)C2)C3)c1 | 70 | – | – | –
O=C(CSc1nnc2c3c4c(sc3ncn12)CCCC4)NCc1ccco1 | – | – | – | –
CCOC(=O)CNC(=O)CSc1nnc(-c2ccccc2)n1CC | · | · | · | –
CC(C)C[C@H]1CN=C(Nc2ccccc2)N1CC1CCC(C(C)(C)C)CC1 (some centres not stated) | 59 | – | – | ·
O=c1c(Br)c(Br)cnn1-c1ccccc1 | 90 | – | · | –
N#C/C(=C\c1ccc(O)c(O)c1)C(=O)Nc1ccccc1 | – | – | – | –
Cc1c(/C=N/Nc2nc3ccccc3[nH]2)c2ccccc2n1C | 62 | – | – | –
Cc1cccc(NC(=S)N=Nc2c(O)n(CN3CCOCC3)c3ccccc23)c1C | – | – | – | 23
SMILES | H9c2 TAG inh | MT1-MMP act inh | Efflux pump mplx | sPLA2-III inh
CN(C)CCNc1ccc2ncn3c4ccc(O)cc4c(=O)c1c23 | 75 | – | · | –
COc1ccc(CC(N)c2csc(NC(=O)Nc3cc(OC)ccc3OC)n2)cc1 (configuration not stated) | – | – | · | –
COc1cccc(/C=N/NC(=S)NC2CC3CCC2C3)c1OC (configuration not stated) | – | – | – | –
CCC1=C(OC(=O)N(CC)CC)N2C(=O)OC(=NCC3CC3)[C@]2(Cc2ccccc2)[C@H]2C1=CC[C@H]1C(=O)N(c3ccccc3)C(=O)[C@H]12 | – | – | 3.8 | –
O=C(Nc1ccc2[nH]c(=O)[nH]c2c1)c1ccc([N+](=O)[O-])o1 | 53 | – | – | –
COc1cc(-c2nnc(-c3cccnc3)o2)cc(OC)c1OC | · | – | – | –
CCC(C)(C)c1ccc(OCCCC[n+]2ccccc2)c(C(C)(C)CC)c1 | 52 | – | – | –
COc1ccc(/C=C2/CCC(CN3CCOCC3)C2=O)cc1 (configuration not stated) | 73 | – | · | –
COc1ccc(C2=C/C(=C\c3cccc(OC(C)=O)c3)C(=O)O2)cc1 | – | – | – | –
COc1ccc(OC)c2c1C(=O)c1ccccc1C2=O | · | · | – | –
CCc1ccc(N2CCN(C(=O)N3CCOCC3)CC2)cc1 | – | – | – | –
Cc1cc(NS(C)(=O)=O)c(=O)n(Cc2cccc(F)c2)c1 | · | – | · | 23
